Measured values collected from several papers.
Protocols differ between the studies behind these lines. Values after ≈ are worked out from the molar mass of the structure shown.
Organism: Mycobacterium tuberculosis

| SMILES | observed | technique | strain | time | quantity | result |
| --- | --- | --- | --- | --- | --- | --- |
| CO[C@H]1/C=C/O[C@@]2(C)Oc3c(C)c(O)c4c(O)c(c(/C=N/N5CCN(C)CC5)c(O)c4c3C2=O)NC(=O)/C(C)=C\C=C\[C@H](C)[C@H](O)[C@@H](C)[C@@H](O)[C@@H](C)[C@H](OC(C)=O)[C@@H]1C | microbial growth | – | ERDMAN | – | IC90 | 0.035 µM |
| Cc1cc(C)nc(-n2nc(C)cc2NC(=O)c2ccc3c(c2)OCO3)n1 | microbial growth | – | H37RV | – | MIC50 | > 20 µM |
| CCCCCCC#Cc1cncc(-c2nnc(Sc3ccc([N+](=O)[O-])cc3[N+](=O)[O-])n2C)c1 | microbial growth | – | ERDMAN | – | IC90 | 1.2 µM |
| COC(=O)c1cc(-c2cccc(NC(=O)Nc3ccc(OC)cc3)c2)on1 | microbial growth | – | ATCC27294 H37RV | 7 days | MIC | 8 µg/mL (≈ 21.8 µM) |
| O=[N+]([O-])c1cc2cc3ccc4oc([N+](=O)[O-])cc4c3cc2o1 | microbial killing | resazurin | H37RV | – | MBC | 0.5 µg/mL |
| CCCCCCC#Cc1cncc(-c2nnc(SCc3ccc(C#N)cc3)n2C)c1 | microbial growth | – | – | – | IC50 | 2.3 µM |
| CNc1cc(-n2nc(C(=O)NCCN3C(C)CCCC3C)cc2Nc2cc(NC(=O)c3cncc(C(C)(C)C)c3)ccc2C)ncn1 (stereo not drawn) | microbial killing | – | H37RV | 5 days | MBC | 1.25 to 2.5 µM |
| O=C(O)c1nccnc1NC(=O)c1cccc2ccccc12 | microbial growth | – | ATCC27294 H37RV | – | MIC50 | 1000 µM (≈ 293 µg/mL) |
| CC(N)(CO)C(=O)Nc1ccc(C(=O)Nc2ccnc(=O)[nH]2)cc1 (stereo not drawn) | microbial growth | – | H37RA | – | IC50 | > 100 µM |
| [H]/N=C(/N)N[C@H]1[C@H](O)[C@@H](O)[C@H](O[C@@H]2O[C@@H](C)[C@](O)(C=O)[C@H]2O[C@@H]2O[C@@H](CO)[C@H](O)[C@@H](O)[C@@H]2NC)[C@@H](N/C(N)=N\[H])[C@@H]1O | microbial growth | – | ATCC27294 H37RV | 7 days | MIC | 0.5 µg/mL (≈ 0.86 µM) |
| CCOC(=O)c1c(NC(=O)c2c(F)c(F)c(F)c(F)c2F)sc2c1CCN(CC)C2 | microbial growth | – | H37RV | – | MIC50 | 0.12 µM (≈ 0.0538 µg/mL) |
| CCc1nc2ccc(Cl)cn2c1C(=O)NCc1ccc(N2CCC(c3ccc(OC(F)(F)F)cc3)CC2)cc1 | microbial growth | – | ERDMAN | – | IC50 | 0.0031 µM |
| COC(=O)c1cc(-c2ccc(OC)c(NC(=O)Nc3ccc(Cl)c(Cl)c3)c2)on1 | microbial growth | – | ATCC27294 H37RV | 7 days | MIC | 8 µg/mL (≈ 18.3 µM) |
| CCCCCCC#Cc1cncc(-c2nnc(SCc3ccc(Cl)cc3)n2C)c1 | microbial growth | – | – | – | IC50 | 0.85 µM |
| CCc1nc2ccc(Cl)cn2c1C(=O)NCc1ccc(N2CCC(c3ccc(OC(F)(F)F)cc3)CC2)cc1 | microbial growth | – | H37RV | – | MIC90 | 0.02 µM (≈ 0.0111 µg/mL) |
| COC(=O)c1cc(-c2cccc(NC(=S)Nc3ccccc3Cl)c2)on1 | microbial growth | – | ATCC27294 H37RV | 7 days | MIC | 2 µg/mL (≈ 5.16 µM) |
| CCCCCCC#Cc1cncc(-c2nnc(SCc3ccc(Cl)cc3)n2C2CC2)c1 | microbial growth | – | ERDMAN | – | IC90 | 7.5 µM |
| c1cc(Cn2cnc3ccccc32)nc(Cn2cnc3ccccc32)c1 | microbial killing | – | H37RV | 21 days | MBC | > 50 µM |
